Experimental data as given in ChEMBL document CHEMBL1687739 (Antimicrob Agents Chemother, 2009).
The source made the active and inactive calls. The calls are words filed in the database; no cut-off is given here.

Experiments:
Plasmodium falciparum = experiment: Antiplasmodial activity against erythrocytic stage of chloroquine - and pyrimethamine-resistant Plasmodium falciparum K1 assessed as [3H]hypoxanthine incorporation after 48 hrs; type: functional, organism-based
In short: (§1)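 K1 erythrocytic stages were cultured in hypoxanthine-free RPMI 1640 with Albumax, A+ RBC at 2.5% hematocrit and 0.3% parasitemia. DMSO stocks were 10 mg/ml; seven twofold dilutions covered 5 to 0.156 μg/ml. Plates were held at 37°C in 4% CO2/3% O2/93% N2 for 48 h, then 0.5 μCi [3H]hypoxanthine was added for 24 h and scintillation counted. IC50 from sigmoidal curves. SI = L-6 CC50/IC50.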

[1] = Selectivity index, CC50 for rat L-6 cells to IC50 for erythrocytic stage of chloroquine - and pyrimethamine-resistant Plasmodium falciparum K1; type: functional; in short: as §1
[2] = Cytotoxicity against rat L6 cells after 72 hrs by microplate alamar blue assay; type: cell-based
In short: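 Rat skeletal myoblast L-6 cells, 4 × 10^4/well in RPMI 1640 with L-glutamine and 10% FBS, were given seven threefold dilutions (90 to 0.123 μg/ml) for 72 h. Alamar Blue was added for 2 h and fluorescence read at ex 536/em 588 nm. Tested in duplicate, assay repeated at least once.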

Trypanosoma cruzi = experiment: Antitrypanosomal activity against Trypanosoma cruzi Tulahuen C2C4 trypomastigote after 48 hrs; type: functional, organism-based; conditions: Tulahuen C2C4, 48 h
In short: (§2)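 T. cruzi Tulahuen C2C4 (LacZ) trypomastigotes, 5,000/well, were added to rat L-6 myoblasts seeded 24 h earlier in RPMI 1640 with 10% FBS. After 48 h the medium was replaced with seven threefold drug dilutions (90 to 0.123 μg/ml) and incubated 96 h. CPRG-Nonidet was added and read at 540 nm after 2–6 h to give IC50. Duplicates, assay repeated at least once. SI = L-6 CC50/parasite IC50.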

Leishmania donovani = experiment: Antileishmanial activity against Leishmania donovani MHOM/ET/67/L82 amastigote after 72 hrs; type: functional, organism-based; conditions: MHOM/ET/67/L82, 72 h
In short: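 Axenic amastigotes were grown at 37°C under 5% CO2 in SM medium, pH 5.4, with 10% heat-inactivated FBS. 10^5 per well were exposed 72 h to serial dilutions (30 to 0.041 μg/ml). Alamar Blue was added for 2 h, then fluorescence read at ex 536/em 588 nm as % of control. IC50 came from sigmoidal curves. Duplicates, repeated at least once.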

[3] = Selectivity index, CC50 for rat L-6 cells to IC50 for Trypanosoma cruzi Tulahuen C2C4 trypomastigote; type: functional; in short: as §2
[4] = Selectivity index, CC50 for rat L-6 cells to IC50 for Trypanosoma brucei rhodesiense ST1B900 trypomastigote […]; type: functional
In short: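 Bloodstream-form STIB900, 10^4/well in supplemented MEM with 15% heat-inactivated horse serum, were exposed to seven threefold dilutions (90 to 0.123 μg/ml) for 72 h at 37°C, 5% CO2. Alamar Blue was added for 2–4 h, then fluorescence read at ex 536/em 588 nm. SI = L-6 CC50/IC50. Duplicates, repeated at least once.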

[5] = tested on: Trypanosoma brucei rhodesiense; experiment: Antitrypanosomal activity against Trypanosoma brucei rhodesiense ST1B900 trypomastigote infected in NMR1 mouse assessed as survival of mouse at 50 mg/kg, ip administered on day 3 post infection for 4 days; type: functional, organism-based; set-up: dose 50 mg/kg

| SMILES | IC50 (Plasmodium falciparum) [µM] | Selectivity Index [1] | CC50 at 72 h [2] [µM] | IC50 (Trypanosoma cruzi) [µM] | IC50 (Leishmania donovani) [µM] | Selectivity Index [3] | Selectivity Index [4] | Activity [5] |
| --- | --- | --- | --- | --- | --- | --- | --- | --- |
| CCCCCCCCCCCCCNC(=N)N.O=S(=O)(O)O [AMINO(TRIDECYLAMINO)METHANIMINIUM HYDROGENSULFATE] | 7.98 | 2.4 | 19.6 | – | – | – | – | – |
| CCC(=O)N(CCCCCCCCCCCCN/C(=N/C(=O)OC(C)(C)C)NC(=O)OC(C)(C)C)C1CCN(CCc2ccccc2)CC1 | 0.41 | 18 | 7.54 | 5.2 | 5.78 | <3 | – | – |
| CC(C)(C)OC(=O)NCCCCCNC1CCN(CCc2ccccc2)CC1 | 1.53 | – | 95.6 | 69 | > 77 | – | – | – |
| CC(C)(C)OC(=O)NCCCCCCCCCCCCNC1CCN(CCc2ccccc2)CC1 | 0.32 | 25 | 8.2 | 3.16 | 17.8 | <3 | 52 | – |
| CC(C)(C)OC(=O)NCCNC1CCN(CCc2ccccc2)CC1 | 2.06 | – | 174 | 55.5 | 81.2 | – | – | – |
| CCCCCCCCCCCCCCCCOP(=O)([O-])OCC[N+](C)(C)C [MILTEFOSINE] | – | – | – | – | 0.205 | – | – | – |
| CC(C)(C)OC(=O)NCCCCCCCNC1CCN(CCc2ccccc2)CC1 | 0.77 | 42 | 32.9 | 11.9 | > 72 | – | 41 | – |
| CC(C)(C)OC(=O)NCCCCCCCCCNC1CCN(CCc2ccccc2)CC1 | 0.36 | 16 | 6.05 | 3.73 | > 67 | <3 | 48 | – |
| N=C(N)NCCCCCCNC(=N)N.O=S(=O)(O)O | 0.445 | >679 | > 302 | – | – | – | – | – |
| O=[N+]([O-])c1cccc(NC2CCN(CCc3ccccc3)CC2)c1 | 10.6 | – | 257 | 46.1 | 23.2 | – | – | – |
| CCC(=O)N(CCCCCCCCN/C(=N/C(=O)OC(C)(C)C)NC(=O)OC(C)(C)C)C1CCN(CCc2ccccc2)CC1 | 0.6 | 35 | 21.5 | 12.3 | 14.8 | – | – | – |
| CCC(=O)N(CCN/C(=N/C(=O)OC(C)(C)C)NC(=O)OC(C)(C)C)C1CCN(CCc2ccccc2)CC1 | 1.85 | – | 35.6 | 36.8 | 19.1 | – | – | – |
| CC(C)(C)OC(=O)NCCCCCCCCNC1CCN(CCc2ccccc2)CC1 | 0.62 | 25 | 15.5 | 5.72 | > 69 | <3 | 130 | inactive |
| CCC(=O)N(CCCCCCCCCCCCNC(=O)OC(C)(C)C)C1CCN(CCc2ccccc2)CC1 | 1.32 | – | 13.8 | 8.07 | 6.2 | <3 | – | – |
| N=C(N)NCCCCCCCCNC(=N)N.O=S(=O)(O)O | 0.106 | >2608 | > 276 | – | – | – | – | – |
| CC(C)(C)OC(=O)NCCCCNC1CCN(CCc2ccccc2)CC1 | 1.28 | – | 155 | 56.3 | > 80 | – | – | – |
| CCC(=O)N(CCCCCCCCCNC(=O)OC(C)(C)C)C1CCN(CCc2ccccc2)CC1 | 1.43 | – | 16 | 11.7 | 34.8 | – | – | – |
| CCC(=O)N(CCCCCCN/C(=N/C(=O)OC(C)(C)C)NC(=O)OC(C)(C)C)C1CCN(CCc2ccccc2)CC1 | 0.85 | 29 | 24.9 | 23.2 | 13.2 | – | – | – |
| CC(C)(C)OC(=O)NCc1cccc(CNC2CCN(CCc3ccccc3)CC2)c1 | 1.66 | – | 111 | 17.3 | 78.1 | – | 219 | – |
| CCC(=O)N(CCCN/C(=N/C(=O)OC(C)(C)C)NC(=O)OC(C)(C)C)C1CCN(CCc2ccccc2)CC1 | 1.35 | – | 80.7 | > 53 | 31 | – | – | – |
| N=C(N)NCCCCCCCCCNC(=N)N.O=S(=O)(O)O | 0.084 | >3162 | > 265 | – | – | – | – | – |
| CC(C)(C)OC(=O)NCCCNC1CCN(CCc2ccccc2)CC1 | 2.08 | – | 129 | 55.4 | 68.9 | – | – | – |
| CC(C)(C)OC(=O)NCCCCCCNC1CCN(CCc2ccccc2)CC1 | 0.9 | 43 | 39.3 | 28.6 | > 74 | – | 36 | – |
